ATG4B inhibitor = ATG4B (human) cysteine protease inhibition. Q9Y4P1. ATG4B cleavage of LC3-PLA2, NBD-HPC fluorescence, 1 h. inhibition, % at 8.33 µM. 0.51% of 340,000 active; in the data active = inhibition above about 40%
Target sequence (Q9Y4P1 whole entry, looked up): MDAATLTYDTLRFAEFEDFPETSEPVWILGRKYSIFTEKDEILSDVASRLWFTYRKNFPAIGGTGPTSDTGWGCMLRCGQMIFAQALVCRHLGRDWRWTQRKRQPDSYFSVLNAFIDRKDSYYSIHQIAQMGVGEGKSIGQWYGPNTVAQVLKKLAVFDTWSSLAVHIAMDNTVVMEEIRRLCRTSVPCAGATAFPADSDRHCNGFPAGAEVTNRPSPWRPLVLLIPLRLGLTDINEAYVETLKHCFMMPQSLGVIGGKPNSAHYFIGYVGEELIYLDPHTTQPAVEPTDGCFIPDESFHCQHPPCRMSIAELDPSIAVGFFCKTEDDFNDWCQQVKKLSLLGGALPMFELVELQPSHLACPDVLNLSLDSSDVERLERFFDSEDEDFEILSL
B2AR ag = human beta-2 adrenergic receptor agonism by FAP; Am2.2-beta2AR cells, FAP receptor internalization, flow cytometry; response, % (no concentration beside the values); 0.43% of 340,000 active; P07550; AID 504454;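 active = response above a set limit, near 3 SD of response in nonfluorescent compounds, cut at about 42% in these data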
Dynein transport = dynein cargo transport inhibition; z-score, hits read low; 0.47% of 220,000 active; AID 1381; 3617.4 mouse cells, GR-EGFP nuclear translocation imaging; test concentration mostly 20 µM; stimulated with dexamethasone, 1 µM; active compounds read low;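 active = plate z-score of nuclear minus cytoplasmic receptor signal below a set negative limit, without overly bright fluorescence or cell loss, cut at about -3.5 in these data, passing the limit was not always enough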;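 also: z-score of nuclear minus cytoplasmic ring GR-EGFP intensity difference per well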
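Also added: dexamethasone, 1.0 µM final. Medium: tet-free, stripped-serum medium. Detection: fixed, Hoechst-stained cells imaged at 10x for EGFP. Read-out: nuclear-to-cytoplasmic GR-EGFP distribution per well. Times: induction 48 h, compound 1 h, agonist 30 min.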
MEKK3 PB1 HTS = raises or lowers MEK5 binding to the human MEKK3 PB1 domain | Q99759 | bead-based flow cytometry, Alexa488-MEK5 binding to MEKK3; actives lie on both sides; 0 = blocked by unlabeled MEK5, 100 = vehicle | binding response (% of control), % at 10 µM | AID 1529 | 1.4% of 290,000 active;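 active = binding response more than 3 SD above or below the average of its plate-row segment, actives on both sides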;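 also: Alexa488 bead fluorescence after subtracting the streptavidin-only scavenger bead signal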
MEKK2 WT-MEK5 = raises or lowers MEK5 binding to wildtype human MEKK2 PB1 domain; Q9Y2U5; bead flow cytometry, Alexa488-MEK5 binding to MEKK2 WT; actives lie on both sides; binding response (% of control), % at 10 µM; 1.1% of 290,000 active; in the data active = binding response below about 67% or above about 130%
MEKK2 mut-MEK5 = signal of MEK5 binding to mutant human MEKK2 PB1 domain | bead flow cytometry, Alexa488-MEK5 binding to MEKK2 mutant | percent response, % at 10 µM | 0.35% of 290,000 active | AID 1530; in the data active = percent response above about 24%, passing the limit was not always enough
MEKK2wt confirm = raises or lowers MEK5 binding to wildtype human MEKK2, retest; shares compounds with MEKK3 PB1 HTS; bead flow cytometry, Alexa488-MEK5 binding to MEKK2 WT; actives lie on both sides; binding response (% of control), % at 10 µM; 2.4% of 5,900 active; AID 1892; in the data active = binding response below about 16% or above about 210%; inactive = in between
MEKK2mut confirm = signal of MEK5 binding to mutant human MEKK2, retest | shares compounds with MEKK3 PB1 HTS | bead flow cytometry, Alexa488-MEK5 binding to MEKK2 mutant | percent response, % at 10 µM | 2% of 5,900 active; in the data active = percent response mostly above about 71%, no sharp cut-off; inactive = mostly below about 38%;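 also: higher means compound restores mutant binding toward wildtype level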
MEKK3-MEK5 inh = confirmation of inhibitors of MEK5 binding to human MEKK3; binding response (% of control), % at 10 µM; AID 1894; bead flow cytometry, Alexa488-MEK5 binding to MEKK3; active compounds read low; 1.8% of 5,900 active; shares compounds with MEKK3 PB1 HTS;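 active = binding response below 72% of control, or above a set upper limit, though filed actives all read lower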;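 also: 100% = DMSO only wells and 0% = binding blocked by excess unlabeled MEK5; lower values mean stronger disruption of MEK5 binding to MEKK3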
* = called active by the depositor; · = no result shown; [ ] = remark or other dose. A selection: hits, their analogues and other compounds. The true share with any hit is near 2.9%.

SMILES	ATG4B inhibitor	B2AR ag	Dynein transport	MEKK3 PB1 HTS	MEKK2 WT-MEK5	MEKK2 mut-MEK5	MEKK2wt confirm	MEKK2mut confirm	MEKK3-MEK5 inh
CC(=O)Nc1cc2c(cc1Br)-c1ccccc1C2	-10	3	·	·	·	·	·	·	·
CCOC(=O)c1cc(NC(=O)c2ccco2)ccc1N1CCOCC1	5	-24	0.65	27*[inhibitor]	35*[inhibitor]	-22	111	8	109
CCCCCCCCNC(C)C(O)c1ccc(SC(C)C)cc1 (stereo not drawn)	1	24	-4.3	114	142*	48*	198	51	108
COc1ccc(OC)c(C2=CC(=O)C[C@H](c3ccc4c(c3)OCO4)C2)c1	0	9	·	·	·	·	·	·	·
N#C/C(=C\c1ccc(Sc2ccc(Cl)cc2)o1)c1nc2ccccc2[nH]1	2	-5	-2.7	102	150*	14	131	14	102
O=C(CCCc1c[nH]c2ccccc12)NCc1cccs1	0	-5	-1.3	102	99	-6	·	·	·
NC(=O)C1CCN(C(=O)/C=C/c2ccco2)CC1	-8	-1	-0.8	96	96	-3	·	·	·
Cc1cc(C)nc(N2CCC(C(=O)Nc3ccc4c(c3)CCC4)CC2)n1	-8	-4	0.86	103	102	7	·	·	·
c1csc(C(c2nnnn2C2CCCC2)N2CCCC3(CCCCC3)C2)c1 (stereo not drawn)	-6	6	0.11	102	103	3	·	·	·
S=C(NCCCN1CCOCC1)Nc1ccc(Cl)c(Cl)c1	-12	4	-0.31	63*[inhibitor]	109	0	89	-9	79
Cc1oc(-c2ccc(Cl)cc2)nc1CN1CCC(C(=O)N2CCN(Cc3ccccc3)CC2)CC1	-2	5	1.6	·	·	·	·	·	·
c1ccc(COc2ccc(CNCc3cccs3)cc2)cc1	6	2	-0.72	108	121	6	·	·	·
Cc1cc(=O)n2nc(N3CCCC(C(=O)NCc4ccccc4C)C3)sc2n1 (stereo not drawn)	-12	-3	·	101	104	3	·	·	·
CCCCCc1cc(=O)oc2c(C(CCN(CC)CC)c3ccc(OC)cc3)c(OC)cc(OC)c12 (stereo not drawn)	1	13	-2.9	86	182*	29*	167	34	97
COc1ccc(-c2nc(SC(CC(=O)NCCN3CCOCC3)c3cccs3)n[nH]2)cc1 (stereo not drawn)	-1	1	-1.1	109	113	7	·	·	·
COc1ccc(CCNC(=O)C2CCN(S(=O)(=O)c3ccc(C)cc3)CC2)cc1	3	-1	·	100	101	4	·	·	·
COC(=O)CC1C(=O)NCCN1C(=O)Nc1ccc(Cl)cc1 (stereo not drawn)	-3	1	1.5	95	2.0*[inhibitor]	-38	97	1	107
COc1ccc(/C=C/c2nc3ccccc3n2Cc2ccccc2OC)cc1	-7	-8	0.47	151*	105	5	111	3	107
COc1ccc(CCN(Cc2cc3ccc(C)cc3[nH]c2=O)C(C)=O)cc1OC	5	-9	-0.79	135*	120	30	101	-4	101
COc1ccc2c(c1)nc(CN1CCN(CCO)CC1)n2C	-3	4	·	110	128	32*	105	1	102
COc1cc(O)c(C(CCN2CCCC2)c2cc(OC)c(OC)c(OC)c2)c(OC)c1 (stereo not drawn)	-16	0	0.14	114	145*	5	118	13	103
O=C(NCc1ccccc1Cl)c1ccccc1CCc1ccccc1	29	0	-0.4	108	107	1	·	·	·
COc1ccc2cc3cc(C(=O)Nc4ccccc4N4CCN(C)CC4)oc3nc2c1	-16	19	-0.14	113	173*	21	158	33	110
Cc1ccc2occ(/C=C/C(=O)O)c(=O)c2c1	0	7	-0.21	95	99	9	·	·	·
O=C(Nc1cc(Cl)ccc1-n1cncn1)c1ccc([N+](=O)[O-])s1	9	-14	·	104	106	6	·	·	·
SMILES	ATG4B inhibitor	B2AR ag	Dynein transport	MEKK3 PB1 HTS	MEKK2 WT-MEK5	MEKK2 mut-MEK5	MEKK2wt confirm	MEKK2mut confirm	MEKK3-MEK5 inh
Cc1oc(-c2cccc(Cl)c2)nc1CN1CCC(C(=O)N2CCN(c3ccccc3F)CC2)CC1	-7	6	-0.62	106	140*	25	141	28	109
COc1ccc(C2CC(=O)OC3=C2C(=O)CC(C)(C)C3)c(OC)c1 (stereo not drawn)	-5	4	-0.25	69*[inhibitor]	80	-2	93	1	96
CC(=O)n1cc(Nc2ccc([N+](=O)[O-])cc2)c2ccccc21	5	0	0.077	97	102	-1	·	·	·
O=C(OCc1ccccc1)/C(=C/c1ccc(Cl)cc1)NC(=O)c1ccccc1Cl	4	-3	-0.46	109	111	24*	102	-5	103
CCOC(=O)c1ccc(NC(=S)N(CCCN2CCCC(C)C2)Cc2cccs2)cc1 (stereo not drawn)	-13	-1	-0.51	103	142*	13	119	6	100
C=CCNC(=O)C1CCN(S(=O)(=O)c2ccc3ccccc3c2)CC1	-8	-6	·	99	101	-1	·	·	·
CCOc1ccc(NC(=O)c2cc3cc4ccc(OC)cc4nc3o2)cc1	-3	4	-0.038	2.0*[inhibitor]	1.0*[inhibitor]	-14	94	-2	103

Assay outcomes deposited in PubChem by several laboratories.
